Measured values gathered from unrelated publications.
Cell line: MCF7
Read-out: cell growth or viability

Compound	assay	setting	IC50 [µM]
FC(F)(F)c1cccc(Nc2ncnc3ccc(-c4ccc5c(c4)OCO5)cc23)c1	MTT	24 h	6.74
O=c1cc(CO)occ1[O-].[Cl-].[W+4].c1cc[cH-]c1.c1cc[cH-]c1	MTT		590
CC(=O)CC(=O)[c-]1cccc1.[Fe+2].c1cc[cH-]c1	MTT	96 h	54
Cc1ccc2nc(-c3ccccc3Cl)[nH]c2c1	MTT	48 h	> 100
Cc1ccc2c(Cl)cc(Cl)c(O)c2n1	MTT	48 h	> 100
COc1cc2ncnc(Nc3ccc(F)c(Cl)c3)c2cc1NC(=O)N/N=C/CN(C)C	MTT	72 h	5.38
COc1cc([C@@H]2c3cc4c(cc3[C@@H](O[C@@H]3O[C@@H]5CO[C@@H](C)O[C@H]5[C@H](O)[C@H]3O)[C@H]3COC(=O)[C@H]23)OCO4)cc(OC)c1O	MTT	48 h	32.8
COc1ccnc(-c2cc(OC)ccn2)c1	MTT	48 h	> 50
CN(C)C/C=N/NC(=O)Nc1cc2c(Nc3ccc(F)c(Cl)c3)ncnc2cc1O[C@H]1CCOC1	MTT	72 h	5.72
Oc1ccc(-c2csc(Nc3ccc4c(O)ncnc4c3)n2)cc1	MTT		7.43
COc1cccc2c1C(=O)c1c(O)c3c(c(O)c1C2=O)C[C@@](O)(C(=O)CO)C[C@@H]3O[C@H]1C[C@H](N)[C@H](O)[C@H](C)O1		48 h	1.2
Cc1nc(Nc2ncc(C(=O)Nc3c(C)cccc3Cl)s2)cc(N2CCN(CCO)CC2)n1	MTT	48 h	7.99
Fc1cccc(Cl)c1-c1nc2ccccc2[nH]1	MTT	48 h	> 100
Oc1ncnc2cc(Nc3nc(-c4ccc(Br)cc4)cs3)ccc12	MTT		4.92
O=C(NC(=S)NCc1ccc(CNC(=S)NC(=O)c2ccc3ccccc3c2)cc1)c1ccc2ccccc2c1		48 h	1.19
FC(F)(F)c1cccc(Nc2ncnc3ccc(-c4ccc(CN5CCOCC5)cc4)cc23)c1	MTT	24 h	4.05
CC/C(=C(\c1ccc(O)cc1)c1ccc(OCCNC)cc1)c1ccccc1		5 days	0.675
O=C(N/N=C/c1cccn1CCCN1CCCC1)Nc1cc2c(Nc3ccc(F)c(Cl)c3)ncnc2cc1O[C@H]1CCOC1	MTT	72 h	2.41
O=S(=O)(NN=Cc1cn(CCN2CCOCC2)c2ccccc12)c1cccc2ncccc12	MTT	48 h	79.1
CC(=O)OC[C@H]1O[C@@H]([S-])[C@H](OC(C)=O)[C@@H](OC(C)=O)[C@@H]1OC(C)=O.CCP(CC)CC.[Au+]	resazurin		5.2
Oc1ccc(Br)cc1-c1nc2ccccc2[nH]1	MTT	48 h	5.1
CC(C)NCC(O)COc1ccccc1-c1ccccc1OCC(O)CNC(C)C (stereo not shown)	MTT	72 h	> 75
COc1cc2ncnc(Nc3ccc(F)c(Cl)c3)c2cc1NC(=O)N/N=C/c1cccn1CCN1CCN(C)CC1	MTT	72 h	1.85

Compound	assay	setting	IC50 [µM]
O=Cc1ccc(CO)o1	WST-1	48 h	46.2
CCN(CC)CCCn1cccc1/C=N/NC(=O)Nc1cc2c(Nc3ccc(F)c(Cl)c3)ncnc2cc1OC	MTT	72 h	2.43
CSc1nc(NC(=S)NCCc2ccccc2)n(-c2ccc(C(=O)O)cc2)n1	MTT		15.6
CCOc1ccc(-c2nc3ccccc3[nH]2)cc1	MTT	48 h	> 100
O=C(N/N=C/c1cccn1CCN1CCCCC1)Nc1cc2c(Nc3ccc(F)c(Cl)c3)ncnc2cc1O[C@H]1CCOC1	MTT	72 h	2.41
Clc1ccccc1-c1nc2ccccc2[nH]1	MTT	48 h	69
COc1cccc2c1C(=O)c1c(O)c3c(c(O)c1C2=O)C[C@@](O)(C(=O)CO)C[C@@H]3O[C@H]1C[C@H](N)[C@H](O)[C@H](C)O1	MTT	48 h	0.09
CCOc1cc(OCC)cc(C(=O)O[C@@H]2CN3Cc4c(cc5c(c4OC)OCO5)[C@@]24C=C[C@H](OC)C[C@@H]34)c1	WST-1		6.3
Oc1ccccc1-c1ccc2ncnc(Nc3cccc(C(F)(F)F)c3)c2c1	MTT	24 h	7.13
CSc1nc(/N=C/c2ccc(O)cc2)n(-c2ccc(C(=O)O)cc2)n1	MTT		34.8
Cc1cc(C)n(-c2nc(Nc3ccc(Br)cc3)nc(N3CCOCC3)n2)n1	MTT	72 h	4.53
Fc1ccc(-c2nc3ccccc3n2Cc2ccccc2)cc1	MTT		31.5
COc1ccc(-c2nn(-c3ccc(S(C)(=O)=O)cc3)cc2/C=N/N=c2\[nH]c(-c3ccc(Br)cc3)cs2)cc1	MTT	48 h	3.18
CN1CCN(CCn2cccc2/C=N/NC(=O)Nc2cc3c(Nc4ccc(F)c(Cl)c4)ncnc3cc2O[C@H]2CCOC2)CC1	MTT	72 h	2.42
O=C(Nc1nnnn1C1CCCCC1)c1ccc2ccccc2c1		48 h	2.38
COc1cc2ncnc(Nc3ccc(F)c(Cl)c3)c2cc1NC(=O)N/N=C/c1cccn1CCN1CCOCC1	MTT	72 h	1.17
O=C(NC(=S)NCc1ccccc1)c1ccc2ccccc2c1		48 h	4.99
CC(C)NCC(O)COc1cc2ccccc2cc1OCC(O)CNC(C)C (stereo not shown)	MTT	72 h	> 75
CSc1nc(N)n(-c2ccc(C(=O)O)cc2)n1	MTT		32.9
Cc1ccc2nc(-c3c4ccccc4cc4ccccc34)[nH]c2c1	MTT	48 h	39
COc1nc(OCc2cccc(-c3ccccc3)c2C)ccc1CNCCNC(C)=O	MTT		6.2
Oc1cccc(-c2nc3ccccc3[nH]2)c1	MTT	48 h	> 100
COc1cccc2c1C(=O)c1c(O)c3c(c(O)c1C2=O)C[C@@](O)(C(=O)CO)C[C@@H]3O[C@H]1C[C@H](N)[C@H](O)[C@H](C)O1	MTT	72 h	0.74
